Here are results for 95 compounds from ChEMBL document CHEMBL4513216, “Probing the Open Global Health Chemical Diversity Library for Multistage-Active Starting Points for Next-Generation Antimalarials” (ACS Infect Dis, 2020).

Molecules are shown by their SMILES.

A short description of the series: Toxicity liver stage against HepG2, at 10uM. It is filed as cell-based. Further details: test concentration 10 uM, cell line HepG2-A16-CD81EGFP. As to conditions: human, HepG2-A16-CD81EGFP cells; read-out: INHIBITION
The method in brief:
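Uninfected HepG2-A16-CD81EGFP cells, 3 × 10^3 per well, 1536-well, plated on prespotted compound at 10 μM final, parasite-free screening media added to match infected plates; puromycin 10 μM positive, DMSO 0.5% negative; run in parallel with 48 h PbLuc assay at 37 °C, 5% CO2; viability by CellTiter-Glo luminescence, normalized to controls.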
On to `CC(C)Cc1nc(OCC(N)=O)c(C#N)c2c1CCCC2`, for which the cytotoxicity at 10 µM is -9.53%. Take `COc1ccc(-c2csc3c2c(N)nc(=O)n3CCN(C)C)cc1`: the cytotoxicity at 10 µM is -49.9%.

Consider `CC(C)Nc1nc2c(c(N(C)C)n1)CCN(C(=O)c1cc[nH]n1)CC2`, for which the cytotoxicity at 10 µM was 6.59%.

With `CSc1nc2ncc3c(=O)n(CCN4CCCCC4)ccc3n2n1`, the cytotoxicity at 10 µM came out at 5.23%.

`Cc1ccc(N2CCN(C(=O)COc3nccc(C)n3)CC2)nn1`: the cytotoxicity at 10 µM was -25.1%. As for `CN(C)C(=O)C1CCCN(C(=O)c2ccccc2-n2cc(CN)cn2)C1` (stereo not given), the cytotoxicity at 10 µM stood at 11.6%.

As to `Cc1cc(CCC(=O)O)nc(C2CCCN2c2ccnc(C)n2)n1` (stereo not given), the cytotoxicity at 10 µM is -8.12%. For `Cc1cc(CN(C)Cc2ncc(-c3ccccc3)o2)no1`, the cytotoxicity at 10 µM was -13.8%.

Take `CCOCCNC(=O)c1cnc(Sc2nccn2C)c(Cl)c1`: the cytotoxicity at 10 µM was -44.6%.

On to `CCN(C)S(=O)(=O)N1CCC(C(O)c2ccc(F)cc2)CC1` (stereo not given), for which the cytotoxicity at 10 µM is -22%. Take `O=S(=O)(c1ccc(Cl)s1)N1CCCC(c2ncc[nH]2)C1` (stereo not given): the cytotoxicity at 10 µM amounted to 6.68%.

Take `O=C1CCCN1CCCN1CCCCC1Cn1cncn1` (stereo not given): the cytotoxicity at 10 µM was -0.358%. As for `COc1ccc(-c2nc(CCNC(=O)NC3CCC(O)CC3)co2)cc1` (stereo not given), the cytotoxicity at 10 µM was 7.66%. The result for `CC(C)COc1cncc(N2CCCN(c3ncccn3)CC2)n1` reads -2.38%; that for `COCc1cc(N(C)Cc2ncnn2C)nc(C(C)(C)C)n1`, 6.39%; that for `COc1ccc2c(c1)CCCN2C(=O)CN1CCOC(C)C1` (stereo not given), 2.59%.

Take `COCC(=O)N1CCN(C(=O)C2(c3ccc(C)c(OC)c3)CC2)CC1`: the cytotoxicity at 10 µM was -8.19%. With `CNS(=O)(=O)c1cccc(C(C)NCc2cccc(O)c2)c1` (stereo not given), the cytotoxicity at 10 µM turned out to be 1.14%. In the case of `O=C(NCc1nnc2n1CCC2)N(Cc1ccc(F)cc1)C1CC1`, the cytotoxicity at 10 µM is -5.31%.

As for `CCOc1cc(C)nc(N2CCN(Cc3nccn3CC)CC2)n1`, the cytotoxicity at 10 µM was -3.81%. In the case of `CSCC(CCO)NC(=O)Nc1cc(F)ccc1C` (stereo not given), the cytotoxicity at 10 µM is -1.8%.

For the compound `COc1cc(OC)cc(C2(O)CCN(Cc3ncc(C)o3)CC2)c1`, the cytotoxicity at 10 µM worked out at 17%. The result for `CCNc1ncc(C(=O)Nc2nnc(N3CCCCC3)[nH]2)s1` reads -12.4%. Take `CN(Cc1ccc(C#N)cc1)Cn1nccc1-c1cccnc1`: the cytotoxicity at 10 µM amounted to 8.4%. Consider `CCN(C)S(=O)(=O)NCC1(c2ccccc2Br)CC1`, for which the cytotoxicity at 10 µM turned out to be 1.22%. In the case of `Cc1cccc(N2N=C(C(=O)NC(C)Cn3cccn3)CCC2=O)c1` (stereo not given), the cytotoxicity at 10 µM turned out to be 0.479%.

For `CCN1CCC(NC(=O)Cc2csc(C(C)(C)C)n2)CC1`, the cytotoxicity at 10 µM was -16.3%. Regarding `CC(C)c1nnc(NC(=O)Cc2ccc(F)cc2)[nH]1`, the cytotoxicity at 10 µM was -8%. The result for `NC(=O)[C@@H]1Cc2ccccc2CN1S(=O)(=O)N1CCCCC1` reads 3.33%; that for `Cn1cnnc1C1CCN(C(=O)c2cc(-c3ccccc3)on2)CC1`, 3.77%; that for `Cc1noc(CS(=O)(=O)C(C)C(=O)N(C)c2ccccc2)n1` (stereo not given), 9.26%. The result for `CC(OCC1CC1)C(=O)Nc1ncccc1I` (stereo not given) reads 12.1%. Regarding `CN(C(=O)Cn1nnnc1C(C)(C)C)c1ccccc1`, the cytotoxicity at 10 µM is -48.4%. Take `CN(C)C(C(=O)Nc1nccs1)c1c(F)cccc1Cl` (stereo not given): the cytotoxicity at 10 µM was -44.4%.

As to `CCN(Cc1noc(CC(C)C)n1)Cc1ccccc1Cl`, the cytotoxicity at 10 µM was -50.6%.

Regarding `CC(=O)N1CCO[C@@H]2CN(S(=O)(=O)C3CC3)C[C@@H]2C1`, the cytotoxicity at 10 µM was -104%. The result for `O=C(Cc1ccccc1)N1CCC2(CC1)CN(c1ncccn1)CCO2` reads -72.3%; that for `COCC(=O)N1C[C@H]2CN(Cc3cccc(F)c3)C(=O)[C@H]2C1`, -83.5%. Regarding `CC(=O)N1CCC2(CCN(C(=O)c3ccc(Cl)c(C(F)(F)F)c3)C2)C1` (stereo not given), the cytotoxicity at 10 µM is -85.8%.

`CN(C)CCNC(=O)CCC1CCN(C(=O)c2ccc(Cl)cc2O)CC1`: the cytotoxicity at 10 µM is -11.7%. For the compound `Cc1ccc(-c2nc(CN3C[C@@H](C)NC[C@@H]3C)c(C)o2)s1`, the cytotoxicity at 10 µM is -11.7%. For `Cc1cc(N2CCN(Cc3ccsc3)C(CCO)C2)nc(N)n1` (stereo not given), the cytotoxicity at 10 µM is -7.3%.

On to `COCCn1cncc1CN1CCC(C(C)=O)(c2ccccc2)CC1`, for which the cytotoxicity at 10 µM was 1.92%. For the compound `CCn1cnnc1CN(C)Cc1nc(-c2cc(OC)ccc2F)oc1C`, the cytotoxicity at 10 µM is -1.32%. `Cc1ccc(OCC2CCCN(CC3CCOCC3)C2)cc1` (stereo not given): the cytotoxicity at 10 µM worked out at 16.1%. With `O=C(CCN1CCCO1)NC1CCCN(CC2CCCCC2)C1` (stereo not given), the cytotoxicity at 10 µM was found to be 7.3%.

Regarding `CC1(c2ccccc2)CCCN(Cc2cncn2C2CC2)C1` (stereo not given), the cytotoxicity at 10 µM is -1.06%. The result for `NC(=O)COc1ccc(CN2CCC(O)(CN3CCCCC3)C2)cc1Cl` (stereo not given) reads -1.73%; that for `NCCc1cccc(CN2CCN(c3cccc(Cl)c3)C(=O)C2)c1`, -5.29%. The result for `C1CCC(CNC2CCSCC2)(N2CCOCC2)CC1` reads -14.5%. As to `CC(Nc1nccc(CCC(F)(F)F)n1)c1nc(-c2ccncc2)no1` (stereo not given), the cytotoxicity at 10 µM amounted to 4.74%. As for `CCc1nc(C)sc1CNC1CCN(Cc2ccccc2)C1` (stereo not given), the cytotoxicity at 10 µM was -31.7%. For the compound `Cc1cc2nc(C(C)C)cc(NC(C)c3nncn3C3CCCC3)n2n1` (stereo not given), the cytotoxicity at 10 µM was found to be 8.91%. Next, `Cc1ccc(C(C(=O)N(C)CCc2cn[nH]c2)N(C)C)cc1` (stereo not given): 0.0341%; `CCCn1ccnc1-c1nccn1CCn1cnnc1`: -3.53%; `c1cnc(N2CCN(CCn3ccnc3-c3ccncc3)CC2)nc1`: -3.25%. The result for `Cc1ccc(CN(C)c2nccc(-c3cn(C)nc3C)n2)o1` reads 4.17%.

Consider `CC(C)CN1CCCC1c1ccc(C(=O)Nc2ccc3[nH]nnc3c2)s1` (stereo not given), for which the cytotoxicity at 10 µM was 19.1%. On to `COC(=O)CC1C(=O)NCCN1c1nc2c(s1)c(C)nn2C` (stereo not given), for which the cytotoxicity at 10 µM was -7.36%. Regarding `Cc1ccnn1CC(=O)N(C)Cc1cnn(-c2ccccc2)c1`, the cytotoxicity at 10 µM amounted to 9%. As for `Cc1nc(N2CCC(O)(c3ccc(F)cc3)CC2)c2c(C)nn(C)c2n1`, the cytotoxicity at 10 µM is -0.503%.

For the compound `CN(C)c1nc2c(c(=O)[nH]1)CCN(C(=O)c1c[nH]c(=O)c(Cl)c1)C2`, the cytotoxicity at 10 µM turned out to be 6.32%.

Consider `CSc1ccc(CN(C(=O)c2cc(C)[nH]c(=O)c2)C2CC2)cc1`, for which the cytotoxicity at 10 µM was -49.5%. `CCCN1CCN(Cc2cc(Cl)cc(Cl)c2)[C@H]2CS(=O)(=O)C[C@H]21`: the cytotoxicity at 10 µM is -2.45%. Regarding `COCCN(C)C[C@H]1C[C@H](CO)CN(C(=O)c2ccc(=O)n(C)c2)C1`, the cytotoxicity at 10 µM is -1.06%. Turning to `O=C(NCc1cc2ccccc2s1)c1cc(CN2CCCC(O)C2)on1` (stereo not given), the cytotoxicity at 10 µM is -40%. For `O[C@@H]1CN(c2noc(C3CC3)n2)CC[C@H]1c1ccc2ccccc2c1`, the cytotoxicity at 10 µM came to 5.11%. As to `COc1ccc(-c2ccccc2CCN)c(OC)c1OC`, the cytotoxicity at 10 µM came out at 2.79%. With `COCCCNCc1cc(O)c2cc(C)cc(C)c2n1`, the cytotoxicity at 10 µM was -6.31%.

Turning to `CC1CNC(=O)CCN1Cc1cc(O)c2cccc(F)c2n1` (stereo not given), the cytotoxicity at 10 µM is -4.5%. Turning to `Cc1cnn(C2CN(Cc3nc(-c4ccccn4)no3)C2)c1`, the cytotoxicity at 10 µM came out at 3.24%. Take `CCc1nnc2n1CCN(Cc1cccc3c1OCCO3)C2`: the cytotoxicity at 10 µM is -7.42%. As to `COc1cccc(C(NCc2ccc(SC)cc2)c2nccn2C)c1` (stereo not given), the cytotoxicity at 10 µM is -5.54%. With `O=C(CC1C=CCC1)Nc1ncn(CC(=O)N2CCCCCC2)n1` (stereo not given), the cytotoxicity at 10 µM was -3.72%. Regarding `CC(c1nc(C2CC2)no1)N1CCN(Cc2noc(C3CC3)n2)CC1` (stereo not given), the cytotoxicity at 10 µM was 4.63%. The result for `Cn1cnnc1C1CCCN(C(=O)NCc2cc[nH]n2)C1` (stereo not given) reads -6.73%. For the compound `O=C1COc2cc(C(=O)NS(=O)(=O)c3ccccc3F)ccc2N1`, the cytotoxicity at 10 µM is -4.79%. As for `Cc1cnn(CCNCc2ccccc2C#N)c1`, the cytotoxicity at 10 µM is -9.14%. Next, `CC(O)CN1CCN(C(=O)c2ccc(N(C)C)nn2)CC1` (stereo not given): -13.4%; `O=C(c1ccc(Cl)o1)N1CCCN(Cc2cscn2)CC1`: -1.08%; `Cc1cccc(CNc2cc(C3CCCNC3)ccn2)n1` (stereo not given): 3.81%.

Regarding `CCn1c(CN2CCCC(O)(c3ccc(F)cc3)CC2)cnc1SC` (stereo not given), the cytotoxicity at 10 µM was -0.466%.

As to `COc1ccc(F)c(CN2CCC(c3cc(O)nc(C)n3)C2)c1` (stereo not given), the cytotoxicity at 10 µM came out at 5.61%. `Cc1noc(C)c1CN1C[C@@H]2COC[C@H](C(=O)N3CCCCO3)[C@@H]2C1`: the cytotoxicity at 10 µM is -1.98%. For the compound `c1ccc(COC[C@H]2CC[C@H]3[C@H](CCN3Cc3ccccn3)O2)nc1`, the cytotoxicity at 10 µM was -84.7%. For `Fc1cccc(N2C[C@H]3CCN(c4cccnc4)C[C@H]3C2)c1`, the cytotoxicity at 10 µM was 15.4%. Turning to `O=C(NCc1cnc2n1CCN(CC1CCOCC1)C2)c1ccno1`, the cytotoxicity at 10 µM is -101%.

Regarding `CCC1=N[C@@]2(CC[C@@H]3CN(Cc4ccc(Cl)cc4)C[C@@H]32)C(=O)N1C`, the cytotoxicity at 10 µM was determined as 1.98%. Next, `CNC(=O)[C@H]1C[C@@H]2CN(S(=O)(=O)c3cccc(C)c3)C[C@@H]2N1C`: 1.59%. For `CN(C)c1nc(N2CCCC2)nc2c1CCN(Cc1nccn1C)CC2`, the cytotoxicity at 10 µM is -97.2%. Consider `OC1(Cn2ccc3ncccc32)CCN(Cc2ccccn2)CC1`, for which the cytotoxicity at 10 µM worked out at 5.33%.

For the compound `O=C([C@H]1C[C@H]2OCC[C@H]2N(CC2CCOCC2)C1)N1CCCCO1`, the cytotoxicity at 10 µM was -73.9%. Turning to `CCOC(=O)N1CCc2ccccc2C12CCNCC2`, the cytotoxicity at 10 µM worked out at 1.15%.

Take `CN(Cc1cccnc1)C1CC2(CCN(Cc3ccccn3)CC2)C1`: the cytotoxicity at 10 µM was -84%. Turning to `COc1ccc2c(c1)sc(=NC(=O)CSCC(=O)Nc1nccs1)n2C`, the cytotoxicity at 10 µM is -8.36%.
